According to ChEMBL document CHEMBL4020725, “Design and synthesis of novel xanthine derivatives as potent and selective A2B adenosine receptor antagonists for the treatment of chronic inflammatory airway diseases” (Eur J Med Chem, 2017):

Legend:
Adenosine receptor A2b = molecular target: T1, Adenosine receptor A2b (Homo sapiens, UniProt P29275); assay: Displacement of [3H]-MRS-1754 from human adenosine A2B receptor expressed in HEK293 cell membranes after 90 mins
T1 sequence (P29275 whole entry): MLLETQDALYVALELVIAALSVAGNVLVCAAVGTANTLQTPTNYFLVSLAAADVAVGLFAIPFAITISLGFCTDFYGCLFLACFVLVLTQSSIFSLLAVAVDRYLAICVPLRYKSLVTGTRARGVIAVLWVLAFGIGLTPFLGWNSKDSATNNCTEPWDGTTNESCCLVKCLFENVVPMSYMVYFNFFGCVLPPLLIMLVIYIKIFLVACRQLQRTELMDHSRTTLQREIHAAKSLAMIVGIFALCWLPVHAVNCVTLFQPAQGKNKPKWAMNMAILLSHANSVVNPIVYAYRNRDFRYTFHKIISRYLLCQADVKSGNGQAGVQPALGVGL
Procedure, shortened: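 Membranes from HEK-293 cells stably expressing human A2B, ADA-treated, incubated with 1.6 nM [3H]-MRS-1754 in 50 mM Tris pH 6.5, 5 mM MgCl2, 1 mM EDTA, 1 U/ml ADA. Incubation 90 min at room temperature. Filtration; nonspecific binding with 100 µM NECA. Eight compound concentrations, each in triplicate; Ki derived by fitting.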

[1] = molecular target: T2, Adenosine receptor A3 (Homo sapiens) (UniProt P0DMS8); assay: Displacement of [3H]-HEMADO from human adenosine A3 receptor expressed in HEK293 cell membranes at 1 uM after 90 mins relative to control
T2 sequence (whole entry): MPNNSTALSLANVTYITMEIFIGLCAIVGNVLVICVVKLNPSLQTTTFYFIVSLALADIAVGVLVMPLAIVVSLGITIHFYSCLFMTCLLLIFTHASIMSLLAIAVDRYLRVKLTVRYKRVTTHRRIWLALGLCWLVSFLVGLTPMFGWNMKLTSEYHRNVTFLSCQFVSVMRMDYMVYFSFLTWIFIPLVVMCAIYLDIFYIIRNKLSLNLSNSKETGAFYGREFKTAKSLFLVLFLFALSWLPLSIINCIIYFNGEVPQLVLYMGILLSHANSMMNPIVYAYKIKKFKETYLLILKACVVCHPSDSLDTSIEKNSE
Procedure, shortened: (§1)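 Membranes from HEK-293 cells stably transfected with human A1, A2A or A3 receptor, pretreated with 1 U/ml ADA. Membranes are incubated 90 min at room temperature with gentle agitation. Tracer and buffer per receptor: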

[2] = molecular target: T3, Adenosine receptor A1 (Homo sapiens) (UniProt P30542); assay: Displacement of [3H]-DPCPX from human adenosine A1 receptor expressed in HEK293 cell membranes at 0.1 uM after 90 mins relative to control; procedure, shortened: as §1
T3 sequence (whole entry): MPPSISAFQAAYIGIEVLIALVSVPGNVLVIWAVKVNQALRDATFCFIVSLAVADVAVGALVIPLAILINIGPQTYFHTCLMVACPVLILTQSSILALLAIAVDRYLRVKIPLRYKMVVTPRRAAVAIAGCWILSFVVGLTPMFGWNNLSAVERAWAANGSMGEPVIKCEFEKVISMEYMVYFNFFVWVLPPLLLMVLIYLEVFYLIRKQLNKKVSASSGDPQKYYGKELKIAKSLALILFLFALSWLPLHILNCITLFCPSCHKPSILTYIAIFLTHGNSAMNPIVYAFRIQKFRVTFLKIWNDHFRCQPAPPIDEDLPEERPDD

[3] = molecular target: Adenosine receptor A2a (Homo sapiens) (UniProt P29274); assay: Displacement of [3H]-ZM241385 from human adenosine A2A receptor expressed in HEK293 cell membranes at 0.1 uM after 90 mins relative to control; procedure, shortened: as §1
Chain of Adenosine receptor A2a (Homo sapiens) (P29274 whole entry): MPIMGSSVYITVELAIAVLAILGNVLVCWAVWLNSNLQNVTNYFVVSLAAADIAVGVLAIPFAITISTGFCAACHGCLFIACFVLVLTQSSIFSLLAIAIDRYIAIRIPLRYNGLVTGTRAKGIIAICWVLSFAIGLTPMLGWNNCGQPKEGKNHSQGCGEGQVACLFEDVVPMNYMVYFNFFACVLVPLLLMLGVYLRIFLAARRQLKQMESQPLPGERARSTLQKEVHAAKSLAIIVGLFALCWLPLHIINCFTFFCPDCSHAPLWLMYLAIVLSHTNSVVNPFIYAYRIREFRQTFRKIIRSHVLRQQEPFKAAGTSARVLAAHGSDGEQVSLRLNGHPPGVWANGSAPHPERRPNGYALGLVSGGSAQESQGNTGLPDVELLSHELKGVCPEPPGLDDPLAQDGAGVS

Row | Ki (Adenosine receptor A2b; hek293) | Ki (Adenosine receptor A2b; read-out: Ki) | inhibition [1] | inhibition [2] | inhibition [3] | SMILES
1 | Nd(Insoluble) | – | – | – | – | CCCn1c(=O)c2[nH]c(-c3cc(OCC#Cc4cccc(C(F)(F)F)c4)n(C)n3)nc2n(CCC)c1=O
2 | – | 1.6 nM | 17% | 88% | 46% | CCCn1c(=O)[nH]c2nc(-c3cnn(CC#Cc4ccc(OC(F)(F)F)cc4)c3)[nH]c2c1=O
3 | – | 100 nM | – | – | – | CCCn1c(=O)c2[nH]c(-c3cnn(CC#CC4(O)CCCCC4)c3)nc2n(CCC)c1=O
4 | – | 130 nM | – | – | – | CCCn1c(=O)c2[nH]c(-c3cnn(CC#Cc4ccc(C(=O)O)cc4)c3)nc2n(CC)c1=O
5 | – | 48 nM | – | – | – | CCCn1c(=O)[nH]c2nc(-c3cnn(CC#Cc4cccc(C(=O)O)c4)c3)[nH]c2c1=O
6 | – | 3.5 nM | 27% | 80% | 19% | CCCn1c(=O)c2[nH]c(-c3cnn(CC#Cc4ccc(C(=O)OCC)cc4)c3)nc2n(CCC)c1=O
7 | – | 55 nM | – | – | – | CCCn1c(=O)c2[nH]c(-c3cc(OCC#Cc4cccc(F)c4)no3)nc2n(CCC)c1=O
8 | – | 12 nM | 43% | 37% | 41% | CCCn1c(=O)c2[nH]c(-c3cnn(CC#Cc4ccccc4C(=O)OC)c3)nc2n(CCC)c1=O
9 | Nd(Insoluble) | – | – | – | – | CCCn1c(=O)c2[nH]c(-c3ccc(OCC#Cc4ccc(C(F)(F)F)cc4)cc3)nc2n(CCC)c1=O
10 | – | 12 nM | 31% | 69% | 10% | CCCn1c(=O)c2[nH]c(-c3cnn(CC#CCN4CCN(c5cccc(C(F)(F)F)c5)CC4)c3)nc2n(CCC)c1=O
11 | Nd(Insoluble) | – | – | – | – | CCCn1c(=O)c2[nH]c(-c3cc(OCC#Cc4ccc(OC(F)(F)F)cc4)n(C)n3)nc2n(CCC)c1=O
12 | – | 14 nM | 14% | 14% | 29% | CCCn1c(=O)c2[nH]c(-c3cnn(CC#Cc4ccc(C#N)cc4)c3)nc2n(CCC)c1=O
13 | – | 15 nM | – | – | – | CCCn1c(=O)c2[nH]c(-c3cc(OCC#Cc4ccc(F)cc4)no3)nc2n(CCC)c1=O
14 | – | 5 nM | 9% | 57% | 55% | CCCn1c(=O)c2[nH]c(-c3cnn(CC#Cc4cccc(C)c4)c3)nc2n(CCC)c1=O
15 | – | 6.3 nM | 21% | 57% | 74% | CCCn1c(=O)c2[nH]c(-c3cnn(CC#Cc4cccc(OC)c4)c3)nc2n(CCC)c1=O
16 | – | 190 nM | – | – | – | CCCn1c(=O)c2[nH]c(-c3cnn(CC#Cc4cccc(C(=O)O)c4)c3)nc2n(CC)c1=O
17 | – | 3.7 nM | 0% | 52% | 84% | CCCn1c(=O)c2[nH]c(-c3cnn(CC#Cc4cccc(C#N)c4)c3)nc2n(CCC)c1=O
18 | – | 9.9 nM | 32% | 84% | 49% | CCCn1c(=O)c2[nH]c(-c3cnn(CC#Cc4ccc(OC(F)(F)F)cc4)c3)nc2n(CC)c1=O
19 | – | 1.5 nM | 12% | 84% | 30% | CCCn1c(=O)c2[nH]c(-c3cnn(CC#Cc4ccc(C(F)(F)F)cc4)c3)nc2n(CCC)c1=O
20 | Nd(Insoluble) | – | – | – | – | CCCn1c(=O)c2[nH]c(-c3ccc(OCC#Cc4cccc(OC(F)(F)F)c4)cc3)nc2n(CCC)c1=O
21 | – | 7.4 nM | 23% | 73% | 58% | CCCn1c(=O)c2[nH]c(-c3cnn(CC#Cc4cccc(F)c4)c3)nc2n(CC)c1=O
22 | – | 23 nM | – | 42% | 60% | CC#CCn1cc(-c2nc3c([nH]2)c(=O)n(CCC)c(=O)n3CCC)cn1
23 | Nd(Insoluble) | – | – | – | – | CCCn1c(=O)c2[nH]c(-c3ccc(OCC#Cc4ccc(F)cc4)cc3)nc2n(CCC)c1=O
24 | – | 1.3 nM | 15% | 89% | 39% | CCCn1c(=O)[nH]c2nc(-c3cnn(CC#Cc4ccc(C(F)(F)F)cc4)c3)[nH]c2c1=O

Row | Ki (Adenosine receptor A2b; hek293) | Ki (Adenosine receptor A2b; read-out: Ki) | inhibition [1] | inhibition [2] | inhibition [3] | SMILES
25 | – | 4.9 nM | 32% | 43% | 64% | CCCn1c(=O)c2[nH]c(-c3cnn(CC#Cc4cccc(C(F)(F)F)c4)c3)nc2n(CCC)c1=O
26 | – | > 1000 nM | – | – | – | CCCn1c(=O)c2[nH]c(-c3ccc(OCC#Cc4cccc(F)c4)cc3)nc2n(CCC)c1=O
27 | – | > 600 nM | – | – | – | CCCn1c(=O)c2[nH]c(-c3cc(OCC#Cc4cccc(OC(F)(F)F)c4)no3)nc2n(CCC)c1=O
28 | – | > 600 nM | – | – | – | CCCn1c(=O)c2[nH]c(-c3ccc(OCC#Cc4ccc(OC(F)(F)F)cc4)cc3)nc2n(CCC)c1=O
29 | – | 6.7 nM | 0% | 87% | 64% | CCCn1c(=O)c2[nH]c(-c3cnn(CC#Cc4cccc(F)c4)c3)nc2n(CCC)c1=O
30 | – | 120 nM | 59% | 66% | 67% | CCCn1c(=O)c2[nH]c(-c3cnn(CC#CCN4CCCC4)c3)nc2n(CCC)c1=O
31 | – | 330 nM | 51% | 28% | 39% | CCCn1c(=O)c2[nH]c(-c3cnn(CC#CCN4CCOCC4)c3)nc2n(CCC)c1=O
32 | – | 1.6 nM | 0% | 77% | 55% | CCCn1c(=O)[nH]c2nc(-c3cnn(CC#Cc4ccc(F)cc4)c3)[nH]c2c1=O
33 | – | 2.2 nM | 0% | 26% | 39% | CCCn1c(=O)[nH]c2nc(-c3cnn(CC#Cc4cccc(C(F)(F)F)c4)c3)[nH]c2c1=O
34 | – | 7.3 nM | 33% | 92% | 56% | CCCn1c(=O)c2[nH]c(-c3cnn(CC#Cc4ccc(F)cc4)c3)nc2n(CC)c1=O
35 | – | 83 nM | 79% | 55% | 73% | CCCn1c(=O)c2[nH]c(-c3cnn(CC#CCN4CCN(C)CC4)c3)nc2n(CCC)c1=O
36 | – | 12 nM | 14% | 66% | 21% | CCCn1c(=O)c2[nH]c(-c3cnn(CC#Cc4ccc(C(F)(F)F)cc4)c3)nc2n(CC)c1=O
37 | – | 62 nM | 32% | 56% | 69% | C#CCn1cc(-c2nc3c([nH]2)c(=O)n(CCC)c(=O)n3CCC)cn1
38 | – | > 600 nM | – | – | – | CCCn1c(=O)c2[nH]c(-c3cc(OCC#Cc4cccc(C(F)(F)F)c4)no3)nc2n(CCC)c1=O
39 | – | 5.5 nM | 37% | 92% | 51% | CCCn1c(=O)c2[nH]c(-c3cnn(CC#Cc4ccc(OC(F)(F)F)cc4)c3)nc2n(CCC)c1=O
40 | – | 17.6 nM | 25% | 19% | 44% | CCCn1c(=O)c2[nH]c(-c3cnn(CC#Cc4ccc(C(=O)O)cc4)c3)nc2n(CCC)c1=O
41 | – | 79 nM | – | – | – | CCCn1c(=O)c2[nH]c(-c3cnn(CC#CC4(O)CCCC4)c3)nc2n(CCC)c1=O
42 | – | 6.5 nM | 0% | 70% | 33% | CCCn1c(=O)c2[nH]c(-c3cnn(CC#Cc4ccc(C)cc4)c3)nc2n(CCC)c1=O
43 | – | 3 nM | 0% | 53% | 60% | CCCn1c(=O)[nH]c2nc(-c3cnn(CC#Cc4cccc(F)c4)c3)[nH]c2c1=O
44 | – | 200 nM | 69% | 71% | 59% | CCCn1c(=O)c2[nH]c(-c3cnn(CC#CCN(CC)CC)c3)nc2n(CCC)c1=O
45 | Nd(Insoluble) | – | – | – | – | CCCn1c(=O)c2[nH]c(-c3cc(OCC#Cc4ccc(C(F)(F)F)cc4)no3)nc2n(CCC)c1=O
46 | – | 5.9 nM | 19% | 105% | 66% | CCCn1c(=O)c2[nH]c(-c3cnn(CC#Cc4ccc(F)cc4)c3)nc2n(CCC)c1=O
47 | – | 140 nM | 73% | 64% | 74% | CCCn1c(=O)c2[nH]c(-c3cnn(CC#CCN4CCCCC4)c3)nc2n(CCC)c1=O
